Results reported in ChEMBL document CHEMBL3817747 (J Med Chem, 2016).

Test system: Influenza A virus
Experiment: Antiviral activity against oseltamivir-resistant Influenza A virus A/WSN/1933(H1N1) infected in MDCK cells assessed as protection against virus-induced cytopathic effect after 48 hrs by CellTiter 96 AQueous Non-Radioactive cell proliferation assay
Type: functional, organism-based
Procedure, shortened: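 Virus stock (100 TCID50, TCID50 set by serial dilution on MDCK and Reed–Müench) mixed 1:1 with inhibitor at varied concentrations, then used to infect MDCK cells (1 × 10^5 cells/mL) grown in DMEM with 10% FBS. Incubated 48 h, 37 °C, 5% CO2. CPE read by MTS-type reagent, 15 min, A490. EC50 from curve fit of % CPE vs concentration; mean ± SD of three experiments.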

SMILES | EC50
CCCCCCOP(=O)(O)[C@H]1C[C@@H](NC(=N)N)[C@H]([C@@H](NC(C)=O)C(CC)CC)[C@@H]1O | 18.6 nM
CCOP(=O)(O)C1=C[C@@H]([C@@H](NC(C)=O)C(CC)CC)[C@H](NC(=N)N)C1 | 19.1 nM
CCCCCCOP(=O)(O)C1=C[C@@H]([C@@H](NC(C)=O)C(CC)CC)[C@H](NC(=N)N)C1 | 18.5 nM
CC(=O)N[C@H]1[C@H]([C@H](O)[C@H](O)CO)OC(C(=O)O)=C[C@@H]1NC(=N)N [ZANAMIVIR] | 16.3 nM
CCOP(=O)(O)[C@@H]1C[C@@H]([C@@H](NC(C)=O)C(CC)CC)[C@H](NC(=N)N)C1 | 88.7 nM
CCC(CC)O[C@@H]1C=C(C(=O)O)C[C@H](N)[C@H]1NC(C)=O [OSELTAMIVIR CARBOXYLATE] | 5.5 nM
CCC(CC)[C@H](NC(C)=O)[C@@H]1C[C@@H](P(=O)(O)O)C[C@H]1NC(=N)N | 343 nM
CCC(CC)[C@H](NC(C)=O)[C@@H]1C=C(P(=O)(O)O)C[C@H]1NC(=N)N | 50.3 nM
CCC(CC)[C@H](NC(C)=O)[C@@H]1[C@H](O)[C@@H](P(=O)(O)O)C[C@H]1NC(=N)N | 260 nM
CCCCCCOP(=O)(O)[C@@H]1C[C@@H]([C@@H](NC(C)=O)C(CC)CC)[C@H](NC(=N)N)C1 | 43.2 nM
CCC(CC)[C@H](NC(C)=O)[C@@H]1[C@H](O)[C@@H](C(=O)O)C[C@H]1NC(=N)N [PERAMIVIR ANHYDROUS] | 1.5 nM
CCOP(=O)(O)[C@H]1C[C@@H](NC(=N)N)[C@H]([C@@H](NC(C)=O)C(CC)CC)[C@@H]1O | 66.5 nM
